In series [1] the target is T1, Dual specificity mitogen-activated protein kinase kinase 7 (Homo sapiens) (UniProt O14733).
T1 sequence (whole entry): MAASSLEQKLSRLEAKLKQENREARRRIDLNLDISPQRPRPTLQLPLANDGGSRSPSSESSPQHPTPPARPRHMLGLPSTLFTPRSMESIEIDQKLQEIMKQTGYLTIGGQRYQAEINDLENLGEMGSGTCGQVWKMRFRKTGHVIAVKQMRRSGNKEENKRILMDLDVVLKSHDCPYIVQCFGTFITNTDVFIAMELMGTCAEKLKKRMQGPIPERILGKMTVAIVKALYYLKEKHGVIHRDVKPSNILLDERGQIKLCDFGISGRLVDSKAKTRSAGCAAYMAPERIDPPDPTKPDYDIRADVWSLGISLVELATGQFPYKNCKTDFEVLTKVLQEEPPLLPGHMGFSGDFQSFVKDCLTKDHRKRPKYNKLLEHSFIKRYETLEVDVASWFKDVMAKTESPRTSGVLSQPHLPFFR
Put plainly: Binding affinity to N-terminal 6XHis-tagged recombinant MKK7 (117 to 423 residues) (unknown origin) assessed as protein labelling at 2 uM measured for 10 mins by LC/MS analysis relative to control.

Series [2] is described as follows: Kinetic solubility of compound.
Series [3] can be described thus: Apparent permeability across apical to basolateral side in human Caco2 cells. To be noted: Caco-2. (Passage across Caco-2 layers is used to estimate intestinal permeability.)
Series [4] is described as follows: Stability of the compound in human plasma assessed as parent compound remaining. The class given is ADME, cell-free.
Series [5] addresses T1, Dual specificity mitogen-activated protein kinase kinase 7 (Homo sapiens). Put plainly: Inhibition of N-terminal 6XHis-tagged recombinant MKK7 (117 to 423 residues) in human U2OS cells assessed as reduction in JNK phosphorylation level at 13.8 uM incubated for 2 hrs by ICW detection method relative to control. The class given is cell-based. In short, it runs like this:
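U2OS cells plated on fibronectin-coated 384-well plates, 24 h. Crude CuAAC reaction mixtures diluted in PBS and given to cells at 13.89 μM final for 2 h. 0.2 M sorbitol added 40 min before fixation. Cells fixed, permeabilized and immunostained for phospho-JNK T183/Y185. The 800 nm signal was normalized to CellTag700 and compared with control wells.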

The nature of series [6]: Metabolic stability in human liver microsomes assessed as intrinsic clearance measured after 60 mins. On the technique in general: Microsomes from liver hold many membrane-bound enzymes, among them those of drug oxidation.
Series [7] has as its target T2, Dual specificity mitogen-activated protein kinase kinase 7 (Homo sapiens, UniProt O14733).
T2 sequence (O14733 whole entry): T1 sequence (whole entry)
Put plainly: Inhibition of N-terminal 6XHis-tagged recombinant MKK7 (117 to 423 residues) in human U2OS assessed as reduction in c-Jun phosphorylation level incubated for 80 mins by Western blot analysis. The class given is cell-based. In short, it runs like this: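 U2OS cells in six-well plates, media changed, then exposed to compound in 0.1% DMSO for 80 min. Sorbitol added to 0.2 M for 40 min. Lysates (35 μg protein) run on western blot against p-c-Jun (Ser63), with GAPDH as loading control. Bands quantified and EC50 taken from a sigmoidal dose–response fit with top fixed at 1 and bottom at 0.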

≈ marks a conversion by molar mass, not a printed value.

One may read the kinetic solubility as the concentration staying in solution when a stock, usually in DMSO, is diluted into the medium. Usually Papp A→B stands for the apparent permeability from the apical to the basolateral side of a cell layer. The inhibition is the drop in the measured response relative to a control, in per cent. For orientation: microsomal CLint means the rate of metabolic loss divided by the concentration. A word on the EC50: it is the midpoint of the concentration-response curve.

Take `C#CCNC(=O)c1cc(NC(=O)C=C)cc(-c2n[nH]c3ccccc23)c1`: the Activity in series [1] was determined as 2%.

Turning to `C=CC(=O)N1CCC[C@@H](n2nc(-c3cn(-c4ccc(C(C)=O)cc4)nn3)c3c(N)ncnc32)C1`, in series [2], the solubility (kinetic) stood at 8 µM (≈ 3.66 µg/mL). Also, in series [3], the Papp A→B came to 20 ×10⁻⁶ cm/s. Also, the Stability in series [4] was found to be 70%. In addition, in series [5], the inhibition is 65%. Further, in series [6], the microsomal CLint at 1 h worked out at 154 µL/min/mg.

With `C=CC(=O)Nc1cc(C(=O)NCc2cn(C3CCC3)nn2)cc(-c2n[nH]c3ccccc23)c1`, the Activity in series [1] was over 70%.

In the case of `C=CC(=O)N1CCC[C@@H](n2nc(-c3cn(-c4ccc(CO)c(F)c4)nn3)c3c(N)ncnc32)C1`, the Activity in series [1] is over 70%. The inhibition in series [5] came to 65%.

`C=CC(=O)N1CCC[C@@H](n2nc(-c3cn(C[C@H](O)c4ccc(Br)cc4)nn3)c3c(N)ncnc32)C1`: the Activity in series [1] is over 70%. Besides, the inhibition in series [5] was determined as 65%.

For `C=CC(=O)N1CCC[C@@H](n2nc(-c3cn(CC(F)(F)c4ccc(Cl)cc4)nn3)c3c(N)ncnc32)C1`, in series [1], the Activity is over 70%. Moreover, the inhibition in series [5] is 65%.

As to `C=CC(=O)N1CCC[C@@H](n2nc(-c3cn(CCc4ccccc4)nn3)c3c(N)ncnc32)C1`, in series [1], the Activity is over 70%. In addition, the inhibition in series [5] was 65%.

Consider `C=CC(=O)N1CCC[C@@H](n2nc(-c3cn(-c4cc(Br)ccc4O)nn3)c3c(N)ncnc32)C1`, for which the Activity in series [1] is over 70%. The EC50 in series [7] was over 900 nM. For the same molecule, the inhibition in series [5] came out at 65%.

For the molecule `C=CC(=O)Nc1cc(C(=O)NCc2cn(-c3ccccc3C)nn2)cc(-c2n[nH]c3ccccc23)c1`, the Activity in series [1] was over 70%. In series [7], the EC50 was under 3000 nM.

With `C=CC(=O)N1CCC[C@@H](n2nc(-c3cn(-c4ccc(C(=O)OC)cc4)nn3)c3c(N)ncnc32)C1`, the Activity in series [1] was over 70%. Besides, in series [5], the inhibition was found to be 65%.

Turning to `C=CC(=O)N1CCC[C@@H](n2nc(-c3cn(-c4ccc(OC)cc4)nn3)c3c(N)ncnc32)C1`, the Activity in series [1] was over 70%. The inhibition in series [5] was 65%.

On to `C=CC(=O)Nc1cc(C(=O)NCc2cn(-c3ccc(F)c(Cl)c3)nn2)cc(-c2n[nH]c3ccccc23)c1`, for which the Activity in series [1] is over 70%.

As to `C=CC(=O)N1CCC[C@@H](n2nc(-c3cn(-c4ccc(Cl)cc4O)nn3)c3c(N)ncnc32)C1`, the Activity in series [1] is over 70%. Further, the inhibition in series [5] was found to be 65%.

For the molecule `C=CC(=O)Nc1cc(C(=O)NCc2cn([C@@H]3CCCC[C@H]3OC)nn2)cc(-c2n[nH]c3ccccc23)c1` (racemic), the Activity in series [1] is over 70%.

For the molecule `C=CC(=O)N1CCC[C@@H](n2nc(-c3cn(-c4ccc(Br)cc4)nn3)c3c(N)ncnc32)C1`, the Activity in series [1] is over 70%. Moreover, the inhibition in series [5] was found to be 65%.

On to `C#Cc1nn([C@@H]2CCCN(C(=O)C=C)C2)c2ncnc(N)c12`, for which, in series [1], the Activity was over 70%. Further, the inhibition in series [5] stood at 65%.

In the case of `C=CC(=O)N1CCC[C@@H](n2nc(-c3cn(CC(F)(F)c4ccccc4)nn3)c3c(N)ncnc32)C1`, the inhibition in series [5] was 65%.

Source of the values: ChEMBL document CHEMBL5120949, “Optimization of Covalent MKK7 Inhibitors via Crude Nanomole-Scale Libraries” (J Med Chem, 2022).
